According to PMC12171725 (RSC Advances, 2025):
≈ marks a conversion by molar mass, not a printed value.

What was measured:
[1] = system: methicillin-resistant Staphylococcus aureus (MRSA USA300); experiment: MIC by broth microdilution; format: cell-based; conditions: MRSA|USA300, read-out: MIC S. aureus USA300
Summary of the method: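 MRSA USA300 was grown overnight at 37 °C on tryptone soy agar, adjusted to 0.5 McFarland, then diluted in cation-adjusted Mueller-Hinton broth to ∼5 × 10^5 CFU ml−1. […] Plates were incubated aerobically at 37 °C for 18–20 h, following CLSI broth microdilution.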

[2] = system: Acinetobacter baumannii AB5075; experiment: MIC by broth microdilution; format: cell-based; conditions: AB5075, read-out: MIC A. baumannii AB5075, broth microdilution, 37 °C, 18–20 hours
[3] = system: MRSA USA300 biofilms; experiment: Disruption of mature MRSA biofilms; format: cell-based, Staphylococcus aureus; conditions: at 4× MIC
[4] = MTT cytotoxicity assay; format: cell-based; conditions: human, HEK293 cells (human embryonic kidney cell line)
[5] = system: erythrocytes; experiment: Hemolysis; format: cell-based; conditions: LC lytic concentration 30%

Row | SMILES | MIC [1] | MIC [2] | percentage of biofilm disruption relative to untreated controls [3] | IC50 [4] | Hemolysis LC [5]
1 | CCCCCCNS(=O)(=O)c1ccc(-n2nnc(C(C)=NNC(=N)N)c2C)cc1 [Compound 20, 2-(1-(1-(4-(N-Hexylsulfamoyl)phenyl)-5-methyl-1H-1,2,3-triazol-4-yl)ethylidene)hydrazine-1-carboximidamide] | 16 µg/mL (≈ 38 µM) | 16 µg/mL (≈ 38 µM) |  |  | 
2 | CCCCCCCCCNS(=O)(=O)c1ccc(-n2nnc(C(C)=NNC(=N)N)c2C)cc1 [Compound 23, 2-(1-(5-Methyl-1-(4-(N-nonylsulfamoyl)phenyl)-1H-1,2,3-triazol-4-yl)ethylidene)hydrazine-1-carboximidamide] |  | 64 µg/mL (≈ 138 µM) | 70–80% | 52.4 µM | >10 mg/mL
3 | CCCCNS(=O)(=O)c1ccc(-n2nnc(C(C)=NNC(=N)N)c2C)cc1 [Compound 18, 2-(1-(1-(4-(N-Butylsulfamoyl)phenyl)-5-methyl-1H-1,2,3-triazol-4-yl)ethylidene)hydrazine-1-carboximidamide] | > 64 µg/mL | > 64 µg/mL |  |  | 
4 | CCNS(=O)(=O)c1ccc(-n2nnc(C(C)=NNC(=N)N)c2C)cc1 [Compound 17, 2-(1-(1-(4-(N-Ethylsulfamoyl)phenyl)-5-methyl-1H-1,2,3-triazol-4-yl)ethylidene)hydrazine-1-carboximidamide] | > 64 µg/mL | > 64 µg/mL |  |  | 
5 | CCCCCCCCNS(=O)(=O)c1ccc(-n2nnc(C(C)=NNC(=N)N)c2C)cc1 [Compound 22, 2-(1-(5-Methyl-1-(4-(N-octylsulfamoyl)phenyl)-1H-1,2,3-triazol-4-yl)ethylidene)hydrazine-1-carboximidamide] | 64 µg/mL (≈ 143 µM) | 64 µg/mL (≈ 143 µM) |  |  | 
6 | CN[C@H](CC(C)C)C(=O)N[C@H]1C(=O)N[C@@H](CC(N)=O)C(=O)N[C@H]2C(=O)N[C@H]3C(=O)N[C@H](C(=O)N[C@H](C(=O)O)c4cc(O)cc(O)c4-c4cc3ccc4O)[C@H](O)c3ccc(c(Cl)c3)Oc3cc2cc(c3O[C@@H]2O[C@H](CO)[C@@H](O)[C@H](O)[C@H]2O[C@H]2C[C@](C)(N)[C@H](O)[C@H](C)O2)Oc2ccc(cc2Cl)[C@H]1O [Vancomycin, reference compound] | 1 µg/mL (≈ 0.69 µM) |  |  |  | 
